An excerpt weighted towards active compounds, which were near 2.7% of everything screened.
E-sel inducer: E-selectin induction in HUVECs, primary screen, imaging, HUVEC, immunofluorescence imaging, single point; activation, % at 7.58 µM; hit rate 0.37% among 260,000; normalized: neutral wells 0, TNF-alpha wells 100; AID 686992, 2013;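 active = mean E-selectin-positive cell signal at least 10% of the positive control, reached in at least 60% of replicates, without over 20% cell loss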
Target sequence (P16581 whole entry, looked up): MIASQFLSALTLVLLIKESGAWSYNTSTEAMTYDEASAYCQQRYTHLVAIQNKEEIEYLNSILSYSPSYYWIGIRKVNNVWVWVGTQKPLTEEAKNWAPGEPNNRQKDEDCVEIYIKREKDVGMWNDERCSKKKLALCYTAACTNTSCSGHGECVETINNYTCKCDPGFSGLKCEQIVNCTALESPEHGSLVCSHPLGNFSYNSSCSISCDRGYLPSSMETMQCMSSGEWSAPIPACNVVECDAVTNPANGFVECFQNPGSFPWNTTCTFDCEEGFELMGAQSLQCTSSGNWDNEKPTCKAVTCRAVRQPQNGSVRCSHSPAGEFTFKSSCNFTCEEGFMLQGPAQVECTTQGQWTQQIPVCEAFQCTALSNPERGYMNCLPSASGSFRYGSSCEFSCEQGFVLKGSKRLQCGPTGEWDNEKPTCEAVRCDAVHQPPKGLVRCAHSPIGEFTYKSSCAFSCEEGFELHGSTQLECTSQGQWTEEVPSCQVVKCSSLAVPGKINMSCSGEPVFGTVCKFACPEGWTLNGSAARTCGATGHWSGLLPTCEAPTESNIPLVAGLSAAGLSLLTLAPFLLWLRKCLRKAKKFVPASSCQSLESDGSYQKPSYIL
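Read-out: % PE-positive cells | Test system: HUVEC | Doses: One compound dose added by pin transfer | Buffer or medium: EGM-2 over gelatin coat | Signal: Immunofluorescence imaging | Benchmarks: TNF-alpha, DMSO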
F508del corr: F508del CFTR correction, initial screen, CFBE line, single point. AID 720511, 2013. CFBE cells, YFP halide quenching; stimulated with forskolin plus potentiator P3; % fluorescence drop versus neutral controls. activity (quench increase), % at 7.58 µM. hit rate 0.36% among 350,000;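 active = mean added fluorescence quench of at least 8% versus neutral control, with both replicates also reaching 8%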;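 also: cells transiently co-express mutant CFTR-F508del with the halide-sensitive YFP; corrector assay measuring rescue of mutant channel to the surface after 24 h compound exposure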
FGF22 binding: binders of human FGF22 protein, primary screen, FGF22 synaptogenesis inhibitor project, biophysical, thermal shift, single point | Fibroblast growth factor 22 (Homo sapiens), Q9HCT0 | recombinant FGF22 thermal shift, SYPRO orange fluorescence; percent of sucrose octasulfate shift, DMSO zero | activity (Tm shift, normalised), % at 9.99 µM | hit rate 1.5% among 340,000 | AID 651658, 2012;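 active = mean Tm shift, scaled 0 neutral to 100 positive control, at about 1.3% or above, every replicate too, limit read from the data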
Env fusion inh: inhibitors of HIV-1 Env-driven cell-cell fusion, primary screen, HeLa-JRFL effector, CEM21 target cells, luciferase; AID 651610, 2012; hit rate 1.1% among 360,000; inhibition, % at 12.3 µM;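 active = mean replicate inhibition score of at least 50 and every replicate individually at or above 50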;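 also: 0% = plate neutral controls and 100% = maraviroc near 300 nM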
S100A4 MyoIIA: inhibitors of S100A4-myosin IIA peptide binding, primary screen, biochemical, fluorescence polarization, TAMRA-MyoIIA peptide. Protein S100-A4 (Homo sapiens), P26447. inhibition, % at 10.7 µM. hit rate 0.14% among 360,000;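 active = mean inhibition of at least 70% across replicates, with every replicate also reaching that level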
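incubation = readout 5 min after mixing, signal stable up to 60 min | system = S100A4 monomer protein | buffer or medium = HEPES pH 7.2 with CaCl2, KCl, NaCl, DTT, Triton | benchmarks = neutral control DMSO, positive control TFP | also added = fluorescent myosin IIA peptide, 5 nM | compound dosing = one concentration per compound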
* marks the source's active call; other numbers are inactive results; ? = inconclusive; . = no result shown; ! = a repeat was not active; [ ] = remark or other dose.

SMILES | E-sel inducer | F508del corr | FGF22 binding | Env fusion inh | S100A4 MyoIIA
CC(C)CC1Nc2ncnc(N3CCN(c4ccccn4)CC3)c2N(Cc2ccc(Br)cc2)C1=O (configuration not stated) | 1 | 8.3* | 0 | -14 | -8
O=C(N1CCOCC1)[C@@]1(Cc2ccccc2)N=C(c2ccc(OCCCO)cc2)O[C@H]1c1ccccc1 | . | -1 | 0 | 24[16.7 µM] | 0
C[C@H](CO)N1C[C@H](C)[C@@H](CN(C)Cc2ccccc2)Oc2c(NC(=O)C3CC3)cccc2C1=O | 102*! | 0 | 0 | -90 | 19
CCCCS(=O)(=O)N1CCN(C(=O)C(=O)c2cccc(C(F)(F)F)c2)CC1 | 0 | 0 | 0 | 91* | 0
Cc1onc(-c2ccccc2Cl)c1C(=O)N1CCN(c2cccc(Cl)c2)CC1 | 0 | 8.1* | 0 | -83 | 4
COc1ccc(OCC(O)CN(CCO)CC(O)Cn2ccc3ccccc32)cc1 (configuration not stated) | . | 3 | 43* | 3 | 3
COc1ccc(NC(=O)Nc2cccc3c2O[C@@H](CN(C)S(=O)(=O)c2ccc(Cl)cc2)[C@H](C)CN([C@H](C)CO)C3=O)cc1 | 2 | 0 | 0 | -3[16.7 µM] | 4
O=C(Nc1ccccc1N1CCCC1)c1ccc(Cl)cc1Cl | . | -1 | 0 | 1 | -1
O=Cc1ccc(-c2ccccc2C(=O)O)o1 | . | 1 | 43* | 7 | -2
CC(C)C[C@H]1COCn2nncc2CC[C@@H](Cc2ccccc2)C(=O)N1 | 0 | . | 0 | 66*[16.7 µM] | -3
O=C(Oc1ccccc1C(=O)Oc1ccccc1)c1cccnc1 | -1 | -1 | 43* | -11 | 0
O=C(COC(=O)C1CCC1)Nc1cc(S(=O)(=O)N2CCOCC2)ccc1Cl | 0 | 13* | . | -4 | 3
C[C@@H]1CCCCO[C@H](CN(C)C(=O)C2CCCCC2)[C@@H](C)CN([C@@H](C)CO)C(=O)c2cc(NS(=O)(=O)c3cn(C)cn3)ccc2O1 | 0 | 1 | -1 | -12[16.7 µM] | 3
O=C(O)c1c(-c2ccccc2)c(-c2ccccc2)nc2ccccc12 | . | 0 | 43* | 21 | -3
O=C(CCS(=O)(=O)c1ccccc1)Nc1ccc(-c2nc3ccccc3s2)cc1 | . | -1 | 44* | -104 | -1
COc1ccc(C(=O)OCC(=O)N2C(C)CCCC2C)cc1S(=O)(=O)N1CCOCC1 (configuration not stated) | 0 | 11* | 0 | -15 | 0
C/C=C/C(=O)OCC(=O)Nc1ccc(OC)c(OC)c1 | . | 0 | 43* | 4 | 0
COCCNC(=O)C[C@@H]1CC[C@H]2[C@H](COc3ccc(NC(=O)COC)cc3C(=O)N2C)O1 | 0 | 0 | 0 | -2[16.7 µM] | -18
Cc1nn(Cc2ccccc2)c(C)c1/C=N/NC(=O)c1cccnc1 | . | . | 0 | 11 | -5
O=C(/C=C/c1ccccc1)N1CCC(c2ccccc2)C1 (configuration not stated) | . | 3 | 0 | . | -2
c1nc(N2CCOCC2)c2c3c(sc2n1)CCCC3 | . | . | . | ? | 5
CC(C)NC(=O)N(C)C[C@@H]1Oc2c(NC(=O)c3ccc(-c4nccs4)cc3)cccc2C(=O)N([C@H](C)CO)C[C@H]1C | 91* | 2 | 0 | -4[16.7 µM] | -5
Cn1c(CN2CCCCC2)nc2cc(NC(=O)c3ccccc3)ccc21 | . | . | . | -3 | .
O=C(NCC[C@H]1CC[C@H](NC(=O)C2CCC2)[C@@H](CO)O1)Nc1ccc(Cl)cc1 | 1 | 1 | 0 | -7[16.7 µM] | 3
COCCNc1nc(NCc2ccc(C(C)C)cc2)c2sccc2n1 | 0 | 4 | 23* | 38 | -17
SMILES | E-sel inducer | F508del corr | FGF22 binding | Env fusion inh | S100A4 MyoIIA
Cc1ccc(-c2ccc3c(c2)O[C@H](CN(C)C(=O)Nc2ccc(F)cc2)[C@@H](C)CN([C@@H](C)CO)S3(=O)=O)cc1 | 0 | 12* | 0 | -12[16.7 µM] | -2
CC(=O)N[C@@H]1CC[C@@H](CC(=O)NCc2ccc(Cl)cc2)O[C@H]1CO | 0 | 6 | 0 | -4[16.7 µM] | -23
CCOC(=O)c1c(CS(=O)(=O)c2ccccc2)n(C)c2cc(Br)c(O)c(CN(C)C)c12 | . | -1 | 0 | 67* | -1
CCOC(=O)C1(Cc2ccccc2)CCN(Cc2cnn(C(C)C)c2)CC1 | . | 1 | 0 | -12 | 8
N#CC(c1ccccc1)N(CCCCl)C(=O)c1ccccc1 (configuration not stated) | . | -2 | 43* | 18 | -2
C[C@@H]1CN([C@H](C)CO)C(=O)c2cc(NS(=O)(=O)c3ccc(F)cc3)ccc2O[C@@H](C)CCCCO[C@H]1CN(C)C(=O)Nc1ccccc1 | 0 | -3 | -1 | . | -5
C[C@H](CO)N1C[C@H](C)[C@H](CN(C)C(=O)NC2CCCCC2)OCCCC[C@H](C)Oc2ccc(NC(=O)C3CCCCC3)cc2C1=O | 0 | -2 | 0 | -78[16.7 µM] | 4
C[C@@H]1CCCCO[C@H](CN(C)C(=O)c2ccncc2)[C@@H](C)CN([C@H](C)CO)C(=O)c2cc(NC(=O)c3ccncc3)ccc2O1 | 0 | -1 | 0 | 0[16.7 µM] | -1
Cc1nc2ccccc2c2oc(C(=O)N3CC(C)CC(C)C3)cc12 (configuration not stated) | . | 4 | 0 | 2 | 0
Cc1ccc(C(=O)c2nc(C(=O)NCCO)nc3ccccc23)cc1 | 0 | 2 | 0 | 6 | 3
COc1ccc(C(=O)NCCN2CCOCC2)c(OC)c1 | -1 | -3 | 44* | 4 | -1
COc1ccc(CCN(Cc2nc3ccccc3c(=O)[nH]2)C(=O)C2CC2)cc1 | . | 0 | 43* | 16 | -10
CC1=C(C(=O)NC2CCCc3c2cnn3-c2cccc(C)c2C)OCCO1 (configuration not stated) | 0 | 6 | 0 | . | -4
COc1ccc(-c2ccnc(-c3ccc(O)cc3)n2)cc1 | . | 11* | 0 | -8 | 1
C[C@@H]1CN([C@@H](C)CO)S(=O)(=O)c2ccc(C#CC3CC3)cc2O[C@@H]1CN(C)C(=O)c1cnccn1 | 0 | 2 | 0 | 6[16.7 µM] | -13
Fc1ccc(NC(=S)NN=Cc2ccccc2Cl)cc1 | 1 | -5 | 43* | . | 0
CC(=O)N(C)C[C@@H]1Oc2cc(C#Cc3ccc(F)cc3)ccc2S(=O)(=O)N([C@H](C)CO)C[C@@H]1C | 0 | 8.0* | 0 | . | 7
COc1cccc(CN2CC3(CN(C)C3)c3c([nH]c4cc(OC)ccc34)[C@H]2CO)c1 | 0 | 0 | . | . | 6
O=C(Nc1ccc(Cl)cc1)N[C@H]1CC[C@@H](CCNC(=O)c2ccccc2F)O[C@@H]1CO | 0 | -2 | 0 | -2[16.7 µM] | 26
Cc1cc(Cl)c(S(=O)(=O)N2CCSCC2)cc1OCC(=O)NC1CCCCC1 | . | . | . | 93* | .
Cc1ccccc1-c1cnc2c(c1)C(=O)N([C@H](C)CO)C[C@H](C)[C@H](CN(C)Cc1cncnc1)O2 | 0 | 0 | 0 | -18[16.7 µM] | 18
C[C@H]1CN([C@@H](C)CO)C(=O)c2cccc(NS(=O)(=O)c3ccc(F)cc3)c2O[C@H]1CN(C)Cc1ccccc1 | 0 | 1 | 0 | -6[16.7 µM] | 13
O=C(NC1CCCCC1)C(c1cccs1)N(Cc1cccs1)C(=O)c1ccco1 (configuration not stated) | . | . | . | 84* | .
O=C1NC[C@H](CCCCN2C[C@H](Cc3ccccc3)N(CCC3CCCCC3)C(=O)C2=O)N(CCc2ccccc2)C1=O | . | -3 | 8.8* | -306 | 13
CN1[C@@H]2Cn3c(ccc(-c4ccccc4)c3=O)[C@H]1[C@@H](C(=O)NCCc1ccccc1)[C@@H]2CO | 0 | -1 | . | . | .

Source: PubChem (Broad Institute)
